This is an account of results in publication PMC3947005 (Cancer research, 2013).

The subject of assay [1] is MPNSTs from the cis-Nf1+/-;p53+/- mouse model. As to conditions: ref [7], [44]; cited from earlier work.
Assay [2] relates to pAKT in sMPNST cells. Nature of the assay: Phospho-AKT Western blot. The note with it: 20 µM for 30 or 60 minutes. It counts as cell-based, mouse. Summed up: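 Mouse sMPNST cells exposed to a PI3K-inhibitor test compound at 20 µM for 30 or 60 min. Cells collected, trypsinized and lysed in RIPA buffer. Lysates resolved on 5–20% SDS-PAGE gels and immunoblotted for phospho-AKT and total AKT, with αTubulin or GAPDH as loading reference.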

In assay [3] the test system is pERK in sMPNST cells. Nature of the assay: Phospho-ERK Western blot. As to conditions: 10 µM for 30 minutes. It counts as cell-based, mouse. Put shortly:
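Mouse sMPNST cells treated with test compound at 10 µM for 30 min, then trypsinized and lysed in RIPA buffer. Lysates run on 5–20% SDS-PAGE gels and immunoblotted for phospho-ERK and total ERK, with αTubulin or GAPDH as loading reference.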

The test system of assay [4] is sMPNST cells. Nature of the assay: CellTiter-Glo ATP luminescence assay, dose response. Format: cell-based, mouse. As to conditions: rapamycin alone.
The test system of assay [5] is pS6 in sMPNST cells. Nature of the assay: pS6 Western blot. As to conditions: 0.05 µM (50 nM) for 30 or 60 min. Format: cell-based, mouse. Summed up: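 Mouse sMPNST cells exposed to test compound at 0.05 µM (50 nM) for 30 or 60 min. Cells collected, trypsinized and lysed in RIPA buffer. Lysates resolved on 5–20% SDS-PAGE gels and probed for phospho-S6.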

As for `c1cc(CN2CCCNCCNCCCNCC2)ccc1CN1CCCNCCNCCCNCC1` [AMD3100], the “inhibition of MPNSTs” value in assay [1] is given as “inhibit MPNSTs”.

`O=c1cc(N2CCOCC2)oc2c(-c3ccccc3)cccc12` [LY294002]: in assay [2], the pAKT inhibition result is listed as “effective pAKT inhibition”.

On to `N#CC(=C(/N)Sc1ccccc1N)/C(C#N)=C(/N)Sc1ccccc1N` [U0126], for which the Phospho-ERK inhibition result in assay [3] is listed as “verified by Western blotting”.

Regarding `CO[C@H]1C[C@@H]2CC[C@@H](C)[C@@](O)(O2)C(=O)C(=O)N2CCCC[C@H]2C(=O)O[C@H]([C@H](C)C[C@@H]2CC[C@@H](O)[C@H](OC)C2)CC(=O)[C@H](C)/C=C(\C)[C@@H](O)[C@@H](OC)C(=O)[C@H](C)C[C@H](C)/C=C/C=C/C=C/1C` [rapamycin], in assay [4], the “sMPNST cellular growth response” value was “relatively resistant”. The pS6 levels entry in assay [5] was “decreased pS6 levels”. The “inhibition of MPNSTs” value in assay [1] is reported as “inhibit MPNSTs”.
